Measured values published in ChEMBL document CHEMBL5715941, “AZD1152, a selective inhibitor of Aurora B kinase, inhibits human tumor xenograft growth by inducing apoptosis” (Clin Cancer Res, 2007).
The source made the active and inactive calls.

Columns and labels:
SW-620 [1] = experiment: Antitumor activity against human SW620 cells xenografted in Swiss nude mouse assessed as inhibition in PhH3 level at 2.5 mg/kg/day, sc measured over 48 hrs by flow cytometry analysis relative to control; type: functional
Outline: (§1)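 Male nude mice with palpable s.c. SW620 tumors (n = 4/group) received AZD1152 (0.5-150 mg/kg/d) or vehicle by constant 48-h s.c. mini-pump infusion. Tumors were then excised, fixed and disaggregated. Flow cytometry with propidium iodide gave DNA content (2N, 4N, >4N), and rabbit anti-PhH3 with fluorescein anti-rabbit IgG gave PhH3-positive cells (%).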

SW-620 [2] = experiment: Antitumor activity against human SW620 cells xenografted in Swiss nude mouse assessed as accumulation in proportion of 2N DNA content at 70 mg/kg/day, sc over 48 hrs by flow cytometry analysis relative to control; type: functional; outline: as §1
SW-620 [3] = experiment: Antitumor activity against human SW620 cells xenografted in Swiss nude mouse assessed as accumulation in proportion of 4N DNA content at 70 mg/kg/day, sc over 48 hrs by flow cytometry analysis relative to control; type: functional; outline: as §1
SW-620 [4] = experiment: Antitumor activity against human SW620 cells xenografted in immunodeficient Swiss athymic mouse assessed as inhibition of tumor volume at 150 mg/kg/day, sc for 48 hrs on days 7 to 9 and measured on day 23 relative to control; type: functional; conditions: SW-620, 408 h, time 17 day
Outline: (§2)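 Male Swiss athymic nude mice, 8-12 wk; tumor cells (1×10^6-1×10^7, 50:50 Matrigel) implanted s.c. on flank. Randomized (n = 8-11) at 0.2-0.5 cm3. AZD1152 in Tris buffer pH 9, or vehicle (0.3 mol/L Tris), by 48-h s.c. osmotic mini-pump infusion (two 24-h pumps in sequence). Caliper volumes up to 3×/week; growth inhibition from change in control vs treated volume; one-tailed t test.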

SW-620 [5] = experiment: Antitumor activity against human SW620 cells xenografted in immunodeficient Swiss athymic mouse assessed as maximum inhibition of tumor volume at 25 mg/kg/day, sc for 48 hrs on days 7 to 9 and measured on day 14 relative to control; type: functional; conditions: SW-620, 192 h, time 8 day; outline: as §2
SW-620 [6] = experiment: Antitumor activity against human SW620 cells xenografted in immunodeficient Swiss athymic mouse assessed as maximum inhibition of tumor volume at 10 mg/kg/day, sc for 48 hrs on days 7 to 9 and measured on day 10 relative to control; type: functional; conditions: SW-620, 96 h, time 4 day; outline: as §2
SW-620 [7] = experiment: Antitumor activity against human SW620 cells xenografted in immunodeficient Swiss athymic mouse assessed as inhibition of tumor volume at 10 mg/kg/day, sc for 48 hrs on days 7 to 9 and measured on day 23 relative to control; type: functional; conditions: SW-620, 408 h, time 17 day; outline: as §2
SW-620 [8] = experiment: Antitumor activity against human SW620 cells xenografted in immunodeficient Swiss athymic mouse assessed as inhibition of tumor volume at 25 mg/kg/day, ip for 4 days on days 6 to 9 and measured on day 24 relative to control; type: functional; conditions: SW-620, 456 h, time 19 day
Outline: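 Male Swiss nude mice bearing s.c. flank SW620 xenografts (cells in Matrigel), randomized (n = 8-11) at 0.2-0.3 cm3. AZD1152 in Tris buffer pH 9, or vehicle, given as a once-daily i.v. or i.p. bolus. Caliper volumes up to 3×/week; inhibition from change in control vs treated volume; one-tailed t test.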

COLO 205 [9] = experiment: Antitumor activity against human COLO 205 cells xenografted in immunodeficient Swiss athymic mouse assessed as maximum inhibition of tumor volume at 150 mg/kg/day, sc for 48 hrs on days 5 to 7 and measured on day 18 relative to control; type: functional; conditions: COLO 205, 336 h, time 14 day; outline: as §2
COLO 205 [10] = experiment: Antitumor activity against human COLO 205 cells xenografted in immunodeficient Swiss athymic mouse assessed as inhibition of tumor volume at 150 mg/kg/day, sc for 48 hrs on days 5 to 7 and measured on day 21 relative to control; type: functional; conditions: COLO 205, 408 h, time 17 day; outline: as §2
A549 = experiment: Antitumor activity against human A549 cells xenografted in immunodeficient Swiss athymic mouse assessed as maximum inhibition of tumor volume at 150 mg/kg/day, sc for 48 hrs on days 13 to 15 and measured on day 26 relative to control; type: functional; conditions: A549, 336 h, time 14 day; outline: as §2
Calu-6 = experiment: Antitumor activity against human Calu-6 cells xenografted in immunodeficient Swiss athymic mouse assessed as inhibition of tumor volume at 150 mg/kg/day, sc for 48 hrs on days 20 to 22 and measured on day 41 relative to control; type: functional; conditions: Calu-6, 528 h, time 22 day; outline: as §2
HL-60 = experiment: Antitumor activity against human HL-60 cells xenografted in immunodeficient Swiss athymic mouse assessed as inhibition of tumor volume at 150 mg/kg/day, sc for 48 hrs on days 16 to 18 and measured on day 35 relative to control; type: functional; conditions: HL-60, 480 h, time 20 day; outline: as §2
SW-620 [11] = experiment: Antitumor activity against human SW620 cells xenografted in nude athymic rat assessed as proportion of 4N DNA content in tumor cells at 25 mg/kg/day, iv for 1 to 5 consecutive days by flow cytometry analysis relative to control; type: functional; conditions: time 1-5 day
Outline: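 Nude rats with SW620 xenografts (0.5-1 cm3) were given vehicle or AZD1152 at 25 mg/kg/d as an i.v. bolus once daily on days 1-4. Subgroups (n = 3) were killed on days 0, 5, 9, 12, 16 and 19. Disaggregated tumors were analyzed by flow cytometry for PhH3 (% of control) and for 4N and >4N DNA (fold over control).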

SW-620 [12] = experiment: Antitumor activity against human SW620 cells xenografted in nude athymic rat assessed as larger multinucleated tumor cells at 25 mg/kg/day, iv for 4 consecutive days and measured on 9 day by H&E staining based immunohistochemistry analysis; type: functional, organism-based
Outline: (§3)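 Nude rats bearing SW620 tumors were dosed i.v. with AZD1152 at 25 mg/kg/d or with vehicle on days 1-4. Subgroups (n = 3) were killed at set days. Tumor and bone marrow sections were H&E-stained and examined histologically.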

SW-620 [13] = experiment: Antitumor activity against human SW620 cells xenografted in nude athymic rat assessed as increase in cleaved caspase-3 at 25 mg/kg/day, iv for 4 consecutive days and measured on 9 day by H&E staining based immunohistochemistry analysis; type: functional, organism-based
Outline: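 Nude rats bearing SW620 tumors received i.v. AZD1152 at 25 mg/kg/d or vehicle on days 1-4 (n = 3 per time point). Tumor sections were immunostained for cleaved caspase-3 (HRP polymer). The percentage area of brown staining per field was quantified by color-threshold image analysis over six fields per section at ×20.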

SW-620 [14] = experiment: Antitumor activity against human SW620 cells xenografted in nude athymic rat assessed as normal appearance in bone marrow at 25 mg/kg/day, iv for 4 consecutive days and measured on 9 day by H&E staining based immunohistochemistry analysis; type: functional, organism-based; outline: as §3
SW-620 [15] = experiment: Antitumor activity against human SW620 cells xenografted in nude athymic rat assessed as most affect in leukocyte population at 25 mg/kg/day, iv for 4 consecutive days by flow cytometric analysis; type: functional, organism-based; conditions: time 4.0 day
SW-620 [16] = experiment: Antitumor activity against human SW620 cells xenografted in nude athymic rat assessed as suppression in PhH3 at 25 mg/kg/day, iv for 4 consecutive days and measured during dosing period (days 1 to 4) by flow cytometry analysis relative to control; conditions: time 1 to 4 day

Q: `CCN(CCCOc1ccc2c(Nc3cc(CC(=O)Nc4cccc(F)c4)[nH]n3)ncnc2c1)CCOP(=O)(O)O` [BARASERTIB] was tested. Which inhibition in vivo at 2.5 mg/kg/day (SW-620 [1]) did it give?
A: 69%

Q: And the Activity (SW-620 [2])?
A: 35%

Q: And the Activity (SW-620 [3])?
A: 56%

Q: What about the inhibition in vivo at 150 mg/kg/day (SW-620 [4]) of the same compound?
A: 87%

Q: And the inhibition in vivo at 25 mg/kg/day (SW-620 [5])?
A: 65%

Q: And the inhibition in vivo at 10 mg/kg/day (SW-620 [6])?
A: 55%

Q: And the inhibition in vivo at 10 mg/kg/day (SW-620 [7])?
A: 28%

Q: And the inhibition in vivo at 25 mg/kg/day (SW-620 [8])?
A: 54%

Q: And the inhibition in vivo at 150 mg/kg/day (COLO 205 [9])?
A: > 100%

Q: What about the inhibition in vivo at 150 mg/kg/day (COLO 205 [10]) of the same compound?
A: 94%

Q: And the inhibition in vivo at 150 mg/kg/day (A549)?
A: 79%

Q: What about the inhibition in vivo at 150 mg/kg/day (Calu-6) of the same compound?
A: 55%

Q: What about the inhibition in vivo at 150 mg/kg/day (HL-60) of the same compound?
A: > 100%

Q: What about the Activity (SW-620 [11]) of the same compound?
A: 60%

Q: And the Activity (SW-620 [12])?
A: Active

Q: What about the Activity (SW-620 [13]) of the same compound?
A: Active

Q: And the Activity (SW-620 [14])?
A: inactive

Q: What about the Activity (SW-620 [15]) of the same compound?
A: Active

Q: What about the Activity (SW-620 [16]) of the same compound?
A: ~40%
